Results: ChEMBL document CHEMBL4602726, “Discovery of the First Vitamin K Analogue as a Potential Treatment of Pharmacoresistant Seizures” (J Med Chem, 2020)

How the values were obtained:
Cytochrome P450 3A4 = Cytochrome P450 3A4 (Homo sapiens, UniProt P08684); assay: Inhibition of CYP3A4 in human liver microsomes using isoform-specific probe substrates incubated for 15 to 30 mins by LC-MS/MS analysis; type: ADME
Method in brief: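 Pooled mixed-gender human liver microsomes 0.2 mg/mL in 100 mM potassium phosphate with 2 mM NADPH. Isoform-specific probe substrates near Km. Organic solvent ≤1% final. Incubated 37°C for 15–30 min, quenched with acetonitrile plus internal standard. Probe metabolites measured by LC-MS/MS; percent inhibition versus vehicle, IC50 by variable-slope sigmoid fit.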

[1] = Toxicity in mouse HT22 cells assessed as inhibition of cell viability at 10 uM incubated for 48 hrs by Cell-titer-Blue dye based fluorescence spectrophotometry relative to control; set-up: species or system HT-22; conditions: read-out: Activity
Method in brief: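 HT-22 cells in DMEM high glucose with 10% FBS, 2000 per well. Serially diluted compound added after 12 h, incubated 48 h. […] Background subtracted, normalized to control wells.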

[2] = Ratio of drug level in brain to plasma in CD1 mouse at 400 mg/kg, ip after 2 hrs by LC-MS/MS analysis; type: ADME, organism-based; conditions: brain and plasma, read-out: BPR
Method in brief: (§1)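 Male mice fasted overnight and given ip dose in 95% Miglyol 840/5% DMSO. Plasma precipitated 3:1 with acetonitrile plus internal standard. Brain homogenized 3:1 in PBS, then acetonitrile extraction. LC-MS/MS in MRM mode, standard curve 1 ng/mL–10 μg/mL. Ratio = mean tissue (ng/g) over mean plasma (ng/mL) concentration.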

[3] = molecular target: Voltage-gated inwardly rectifying potassium channel KCNH2 (Homo sapiens, UniProt Q12809); assay: Inhibition of human ERG
Voltage-gated inwardly rectifying potassium channel KCNH2, sequence (Q12809 whole entry): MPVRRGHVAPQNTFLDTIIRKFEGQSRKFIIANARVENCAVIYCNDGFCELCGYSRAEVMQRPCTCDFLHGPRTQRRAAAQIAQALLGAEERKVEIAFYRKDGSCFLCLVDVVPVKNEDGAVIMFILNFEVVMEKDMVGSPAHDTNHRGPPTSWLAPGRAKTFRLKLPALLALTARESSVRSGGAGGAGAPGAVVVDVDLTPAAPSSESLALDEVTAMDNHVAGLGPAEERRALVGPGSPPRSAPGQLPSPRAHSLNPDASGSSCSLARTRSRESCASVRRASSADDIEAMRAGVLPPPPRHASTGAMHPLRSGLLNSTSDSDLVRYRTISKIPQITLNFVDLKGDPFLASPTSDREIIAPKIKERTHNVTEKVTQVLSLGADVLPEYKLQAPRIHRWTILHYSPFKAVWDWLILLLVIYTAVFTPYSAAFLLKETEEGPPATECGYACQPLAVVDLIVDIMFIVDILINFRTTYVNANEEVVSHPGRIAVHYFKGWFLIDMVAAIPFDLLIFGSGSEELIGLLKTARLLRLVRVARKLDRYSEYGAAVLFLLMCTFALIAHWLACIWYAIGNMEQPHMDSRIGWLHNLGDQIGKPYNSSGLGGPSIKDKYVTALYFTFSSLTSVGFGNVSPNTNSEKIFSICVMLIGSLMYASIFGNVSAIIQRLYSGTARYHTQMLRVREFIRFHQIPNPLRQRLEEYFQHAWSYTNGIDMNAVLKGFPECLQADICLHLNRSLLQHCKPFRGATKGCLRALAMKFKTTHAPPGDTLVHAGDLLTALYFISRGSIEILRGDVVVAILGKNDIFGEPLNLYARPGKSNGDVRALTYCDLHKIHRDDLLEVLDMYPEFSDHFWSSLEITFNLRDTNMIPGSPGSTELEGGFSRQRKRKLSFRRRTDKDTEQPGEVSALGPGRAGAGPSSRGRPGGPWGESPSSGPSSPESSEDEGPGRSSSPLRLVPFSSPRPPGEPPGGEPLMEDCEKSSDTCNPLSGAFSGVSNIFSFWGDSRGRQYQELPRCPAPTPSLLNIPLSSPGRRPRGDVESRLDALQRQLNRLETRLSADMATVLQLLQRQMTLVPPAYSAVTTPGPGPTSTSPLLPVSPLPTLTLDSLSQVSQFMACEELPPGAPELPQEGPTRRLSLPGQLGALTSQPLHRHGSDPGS

[4] = Drug level in CD1 mouse brain at 400 mg/kg, ip after 0.5 hrs by LC-MS/MS analysis; type: ADME, organism-based; conditions: read-out: Drug uptake; method in brief: as §1
Danio rerio = species on record: Danio rerio; assay: Increase in ATP concentration in zebrafish at 1 uM incubated for 24 hrs by fluorometric ATP assay relative to control; type: functional
Method in brief: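 7 dpf zebrafish larvae, one per well, kept at 28.5°C for 24 h with compound in E3 buffer (DMSO stock). DMSO vehicle in control wells. Twelve fish per condition pooled, flash-frozen, homogenized in ATP buffer and centrifuged. ATP in the supernatant read by fluorescence at ex 535/em 587 nm, normalized to total protein (BCA), and expressed as nmole/mg relative to DMSO control. n = 7–13.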

Cytochrome P450 3A4, sequence (P08684 whole entry, canonical isoform): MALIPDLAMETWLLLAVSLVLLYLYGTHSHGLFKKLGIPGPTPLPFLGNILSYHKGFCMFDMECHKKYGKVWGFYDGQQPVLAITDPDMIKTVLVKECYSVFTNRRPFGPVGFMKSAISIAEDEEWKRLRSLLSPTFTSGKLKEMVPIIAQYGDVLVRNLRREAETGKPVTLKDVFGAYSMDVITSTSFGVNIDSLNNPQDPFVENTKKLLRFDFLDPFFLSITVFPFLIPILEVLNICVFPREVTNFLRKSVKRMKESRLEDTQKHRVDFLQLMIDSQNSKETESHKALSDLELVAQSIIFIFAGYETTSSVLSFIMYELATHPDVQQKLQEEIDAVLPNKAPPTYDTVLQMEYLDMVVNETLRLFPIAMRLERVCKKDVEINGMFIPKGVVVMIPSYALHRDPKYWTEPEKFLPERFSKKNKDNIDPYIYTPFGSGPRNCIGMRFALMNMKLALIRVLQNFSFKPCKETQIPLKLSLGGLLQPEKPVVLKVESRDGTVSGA

Compound: CC(C)CCNC1=CC(=O)c2ccccc2C1=O
- IC50 (Cytochrome P450 3A4): > 100 µM
- inhibition at 48 h, 10 µM [1]: 11.9%
- Kp at 2 h [2]: 1.79
- IC50 [3]: > 30 µM
- concentration at 0.5 h [4]: 3320 ng/g
- Activity (Danio rerio): 19%
